Measured values from ChEMBL document CHEMBL1949587 (Bioorg Med Chem, 2012).
≈ marks a conversion by molar mass, not a printed value.

How the values were obtained:
HUVEC [1] = test: Antiangiogenic activity in HUVEC co-cultured with fibroblasts assessed as inhibition of capillary-like tube formation at 20 uM after 11 days by microscopic staining method relative to control; format: functional; details: Homo sapiens, 264 h
Outline: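 Commercial co-culture kit of HUVEC and fibroblasts, given compound at final 4 or 20 μM and held at 37 °C, 5% CO₂ for 11 days. Tubes fixed with 70% ethanol and stained for CD31, then photographed under a microscope. Tube area quantified by image analysis and inhibition calculated against control taken as 100%.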

[2] = Cytotoxicity in fibroblast cells assessed as morphological change at 4 to 20 uM; format: cell-based
[3] = Cmax in nude mouse at 30 mg/kg, po by LC-MS/MS analysis; format: ADME, organism-based; set-up: dose 30 mg/kg, route oral; details: in vivo
Outline: (§1)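 Female nude mice given single oral dose in DMSO/Cremophor EL/1% Tween 80 (1:1:8 v/v/v) by stomach sonde. Blood taken at 30 min, 1, 2, 4, 7 and 24 h (n = 2/time point). Plasma precipitated with CH3CN/MeOH plus internal standard, filtered, measured by LC-MS/MS (LLOQ 20 ng/mL). Parameters by non-compartmental analysis; CL given as CL/F.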

[4] = Half life in nude mouse at 30 mg/kg, po by LC-MS/MS analysis; format: ADME, organism-based; set-up: dose 30 mg/kg, route oral; details: in vivo; outline: as §1
[5] = AUC (0 to 24 hrs) in nude mouse at 30 mg/kg, po by LC-MS/MS analysis; format: ADME, organism-based; set-up: time < 24 hr, dose 30 mg/kg, route oral; details: plasma
Calu-6 = test: Antitumor activity against human Calu6 cells xenografted in po dosed BALB/c mouse assessed as tumor growth inhibition administered qd for 11 days; format: functional; details: for ED50: Calu-6, po, 264 h
Outline: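 Calu-6 cells in Hanks' balanced salt solution, 5.0 × 10⁶ per mouse, implanted s.c. in flank of female Balb/c nude mice. Once tumors reached 150 mm³, oral dosing once daily for 11 days. Tumor volume = 1/2 × long × short² diameter; growth inhibition from volume change in treated versus control group.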

Mus musculus = test: Toxicity in human Calu6 cells xenografted BALB/c mouse assessed as body weight change at 1 to 10 mg/kg, po qd for 11 days; format: organism-based, Calu-6; set-up: dose 1-10 mg/kg, route oral; details: in vivo, 264 h
Outline: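 Calu-6 xenografts (5.0 × 10⁶ cells s.c., female Balb/c nude mice). Once tumors reached 150 mm³, oral dosing once daily for 11 days at 1, 3 and 10 mg/kg. Body weight change recorded as percent over the treatment period.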

WiDr = test: Antiproliferative activity against human WiDr cells assessed as cell growth inhibition; format: cell-based
COLO 205 = test: Antiproliferative activity against human COLO205 cells assessed as cell growth inhibition; format: cell-based
HCT-15 = test: Antiproliferative activity against human HCT15 cells assessed as cell growth inhibition; format: cell-based
NCI-H441 = test: Antiproliferative activity against human NCI-H441 cells assessed as cell growth inhibition; format: cell-based
[6] = Antiproliferative activity against human MDA-MB-435S cells assessed as cell growth inhibition; format: cell-based
IGROV-1 = test: Antiproliferative activity against human IGROV1 cells assessed as cell growth inhibition; format: cell-based
PC-3 = test: Antiproliferative activity against human PC3 cells assessed as cell growth inhibition; format: cell-based
CWR22R = test: Antiproliferative activity against human 22Rv1 cells assessed as cell growth inhibition; format: cell-based
CAPAN-1 = test: Antiproliferative activity against human Capan1 cells assessed as cell growth inhibition; format: cell-based
BXPC-3 = test: Antiproliferative activity against human BxPC3 cells assessed as cell growth inhibition; format: cell-based
PANC-1 = test: Antiproliferative activity against human PANC1 cells assessed as cell growth inhibition; format: cell-based
MKN-28 = test: Antiproliferative activity against human MKN28 cells assessed as cell growth inhibition; format: cell-based
C32 = test: Antiproliferative activity against human C32 cells assessed as cell growth inhibition; format: cell-based
[7] = Antiproliferative activity against human 10C9 cells assessed as cell growth inhibition; format: cell-based
K562 = test: Antiproliferative activity against human K562 cells assessed as cell growth inhibition; format: cell-based
[8] = Antiproliferative activity against human JOK1 cells assessed as cell growth inhibition; format: cell-based
[9] = target: Tyrosine-protein kinase receptor UFO (Homo sapiens, UniProt P30530); test: Inhibition of AXL
[10] = target: Leukocyte tyrosine kinase receptor (Homo sapiens, UniProt P29376); test: Inhibition of LTK
Leukocyte tyrosine kinase receptor, sequence (P29376 whole entry): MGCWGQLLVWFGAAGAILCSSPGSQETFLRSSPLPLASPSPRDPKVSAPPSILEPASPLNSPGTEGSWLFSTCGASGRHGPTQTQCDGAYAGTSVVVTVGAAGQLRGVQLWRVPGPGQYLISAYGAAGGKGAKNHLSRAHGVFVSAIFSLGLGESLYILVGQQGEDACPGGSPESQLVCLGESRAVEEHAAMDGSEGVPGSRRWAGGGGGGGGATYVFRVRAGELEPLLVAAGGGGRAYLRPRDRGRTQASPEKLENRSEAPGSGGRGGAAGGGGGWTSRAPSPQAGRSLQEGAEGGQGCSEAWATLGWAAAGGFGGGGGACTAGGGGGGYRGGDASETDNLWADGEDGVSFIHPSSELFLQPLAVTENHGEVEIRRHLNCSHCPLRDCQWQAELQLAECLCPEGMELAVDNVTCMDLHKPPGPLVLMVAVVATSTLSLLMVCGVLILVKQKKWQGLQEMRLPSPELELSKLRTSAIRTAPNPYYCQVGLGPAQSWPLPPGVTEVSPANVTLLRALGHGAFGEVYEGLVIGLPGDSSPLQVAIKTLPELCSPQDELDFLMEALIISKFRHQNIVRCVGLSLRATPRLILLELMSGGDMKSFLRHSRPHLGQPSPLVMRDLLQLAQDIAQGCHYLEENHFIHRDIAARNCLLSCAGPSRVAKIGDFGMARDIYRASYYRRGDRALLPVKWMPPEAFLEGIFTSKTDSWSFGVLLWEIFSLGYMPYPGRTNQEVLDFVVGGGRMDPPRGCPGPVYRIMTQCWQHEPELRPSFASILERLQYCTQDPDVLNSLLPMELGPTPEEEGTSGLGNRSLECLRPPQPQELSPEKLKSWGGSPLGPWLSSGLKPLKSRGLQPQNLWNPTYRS

Ephrin type-A receptor 2 = Ephrin type-A receptor 2 (Homo sapiens, UniProt P29317); test: Inhibition of EPHA2
[11] = target: Receptor-type tyrosine-protein kinase FLT3 (Homo sapiens, UniProt P36888); test: Inhibition of FLT3
Receptor-type tyrosine-protein kinase FLT3, sequence (P36888 whole entry): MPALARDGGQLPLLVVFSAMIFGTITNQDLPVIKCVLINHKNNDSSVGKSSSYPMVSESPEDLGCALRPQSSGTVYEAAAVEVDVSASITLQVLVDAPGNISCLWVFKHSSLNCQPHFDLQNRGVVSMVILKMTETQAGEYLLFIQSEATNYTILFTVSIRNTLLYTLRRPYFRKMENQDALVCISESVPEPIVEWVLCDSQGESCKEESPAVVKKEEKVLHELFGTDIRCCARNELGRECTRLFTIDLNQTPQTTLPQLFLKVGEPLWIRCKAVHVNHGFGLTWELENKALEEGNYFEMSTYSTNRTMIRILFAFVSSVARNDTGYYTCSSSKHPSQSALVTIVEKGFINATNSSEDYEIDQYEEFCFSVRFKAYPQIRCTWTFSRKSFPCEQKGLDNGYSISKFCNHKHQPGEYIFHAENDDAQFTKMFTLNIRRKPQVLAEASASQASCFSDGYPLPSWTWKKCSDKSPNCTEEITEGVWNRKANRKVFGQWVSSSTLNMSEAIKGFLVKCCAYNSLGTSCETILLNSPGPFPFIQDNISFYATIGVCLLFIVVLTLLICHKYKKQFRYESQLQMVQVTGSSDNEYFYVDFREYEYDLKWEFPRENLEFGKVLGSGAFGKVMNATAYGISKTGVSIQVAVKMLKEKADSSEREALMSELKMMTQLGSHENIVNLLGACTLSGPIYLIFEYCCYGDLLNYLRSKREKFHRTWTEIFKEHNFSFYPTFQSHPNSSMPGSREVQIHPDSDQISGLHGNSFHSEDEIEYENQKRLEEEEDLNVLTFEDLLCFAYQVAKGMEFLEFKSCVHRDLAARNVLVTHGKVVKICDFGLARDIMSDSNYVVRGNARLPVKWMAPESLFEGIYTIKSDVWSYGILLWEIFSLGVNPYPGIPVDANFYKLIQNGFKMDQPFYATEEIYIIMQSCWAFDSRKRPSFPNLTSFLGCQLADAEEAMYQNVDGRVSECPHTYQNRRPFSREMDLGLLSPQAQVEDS

Insulin receptor = Insulin receptor (Homo sapiens, UniProt P06213); test: Inhibition of INSR
Insulin receptor, sequence (P06213 28-758 limits assumed): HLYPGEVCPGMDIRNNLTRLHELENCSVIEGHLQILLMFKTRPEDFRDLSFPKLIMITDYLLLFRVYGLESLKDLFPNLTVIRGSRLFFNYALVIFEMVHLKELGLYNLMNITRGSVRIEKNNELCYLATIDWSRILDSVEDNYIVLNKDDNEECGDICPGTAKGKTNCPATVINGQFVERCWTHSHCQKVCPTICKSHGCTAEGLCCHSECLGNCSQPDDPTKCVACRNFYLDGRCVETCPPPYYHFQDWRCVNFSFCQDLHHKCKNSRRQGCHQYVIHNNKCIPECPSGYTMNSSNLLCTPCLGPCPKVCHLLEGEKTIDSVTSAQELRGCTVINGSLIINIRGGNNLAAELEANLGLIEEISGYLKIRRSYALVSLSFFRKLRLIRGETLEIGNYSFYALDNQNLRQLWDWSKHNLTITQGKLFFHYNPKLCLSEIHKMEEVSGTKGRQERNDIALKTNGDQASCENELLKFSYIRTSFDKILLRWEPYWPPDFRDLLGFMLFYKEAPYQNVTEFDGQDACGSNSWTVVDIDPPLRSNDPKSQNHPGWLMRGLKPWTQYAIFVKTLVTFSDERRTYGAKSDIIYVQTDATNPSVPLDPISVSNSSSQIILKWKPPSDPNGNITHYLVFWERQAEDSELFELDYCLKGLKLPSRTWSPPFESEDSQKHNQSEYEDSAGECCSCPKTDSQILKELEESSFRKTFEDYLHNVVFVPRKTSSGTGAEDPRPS
Insulin receptor, sequence (P06213 763-1382 limits assumed): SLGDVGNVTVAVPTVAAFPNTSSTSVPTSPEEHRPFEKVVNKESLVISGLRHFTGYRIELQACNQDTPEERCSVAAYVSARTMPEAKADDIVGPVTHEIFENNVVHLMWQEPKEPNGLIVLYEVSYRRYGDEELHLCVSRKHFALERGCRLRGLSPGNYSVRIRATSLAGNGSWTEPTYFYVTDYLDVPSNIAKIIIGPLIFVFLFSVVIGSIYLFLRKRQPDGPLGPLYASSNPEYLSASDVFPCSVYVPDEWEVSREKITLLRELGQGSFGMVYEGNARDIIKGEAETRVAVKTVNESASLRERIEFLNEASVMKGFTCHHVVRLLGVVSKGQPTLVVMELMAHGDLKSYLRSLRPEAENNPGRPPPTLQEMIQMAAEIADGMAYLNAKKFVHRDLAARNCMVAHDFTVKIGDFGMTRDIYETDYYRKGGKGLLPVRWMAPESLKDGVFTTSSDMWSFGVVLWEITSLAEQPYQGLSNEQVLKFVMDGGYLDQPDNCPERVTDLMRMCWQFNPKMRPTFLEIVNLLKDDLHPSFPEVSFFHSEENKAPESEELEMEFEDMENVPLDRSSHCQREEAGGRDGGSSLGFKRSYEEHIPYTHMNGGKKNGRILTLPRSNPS

[12] = target: Epithelial discoidin domain-containing receptor 1 (Homo sapiens, UniProt Q08345); test: Inhibition of DDR1
Epithelial discoidin domain-containing receptor 1, sequence (Q08345 whole entry, the tested form may be a part): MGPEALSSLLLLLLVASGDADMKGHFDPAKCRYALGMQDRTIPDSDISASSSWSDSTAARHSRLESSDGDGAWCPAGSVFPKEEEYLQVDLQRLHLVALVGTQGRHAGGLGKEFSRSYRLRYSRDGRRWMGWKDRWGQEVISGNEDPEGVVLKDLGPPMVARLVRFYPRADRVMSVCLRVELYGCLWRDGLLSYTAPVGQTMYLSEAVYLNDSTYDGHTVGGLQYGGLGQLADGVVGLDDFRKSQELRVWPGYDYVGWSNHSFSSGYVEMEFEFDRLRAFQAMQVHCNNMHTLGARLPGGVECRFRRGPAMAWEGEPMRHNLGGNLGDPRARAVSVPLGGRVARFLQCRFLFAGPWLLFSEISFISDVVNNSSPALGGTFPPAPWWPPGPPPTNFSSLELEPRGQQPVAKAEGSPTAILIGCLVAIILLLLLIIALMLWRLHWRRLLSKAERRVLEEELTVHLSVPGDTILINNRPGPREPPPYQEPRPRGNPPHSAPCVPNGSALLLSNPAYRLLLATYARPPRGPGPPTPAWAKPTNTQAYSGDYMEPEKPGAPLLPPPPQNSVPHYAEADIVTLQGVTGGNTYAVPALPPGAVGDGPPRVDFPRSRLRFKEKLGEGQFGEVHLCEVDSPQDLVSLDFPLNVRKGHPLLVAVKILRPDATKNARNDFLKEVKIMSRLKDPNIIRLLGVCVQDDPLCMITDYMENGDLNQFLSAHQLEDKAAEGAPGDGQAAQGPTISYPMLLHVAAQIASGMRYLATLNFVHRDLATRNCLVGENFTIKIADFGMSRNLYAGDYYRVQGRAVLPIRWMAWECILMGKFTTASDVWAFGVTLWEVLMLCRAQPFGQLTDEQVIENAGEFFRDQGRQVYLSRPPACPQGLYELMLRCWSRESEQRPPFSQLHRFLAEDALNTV

[13] = target: Tyrosine-protein kinase Yes (Homo sapiens, UniProt P07947); test: Inhibition of YES
[14] = target: Tyrosine-protein kinase Lyn (Homo sapiens, UniProt P07948); test: Inhibition of Lyn
Tyrosine-protein kinase Lyn, sequence (P07948 whole entry): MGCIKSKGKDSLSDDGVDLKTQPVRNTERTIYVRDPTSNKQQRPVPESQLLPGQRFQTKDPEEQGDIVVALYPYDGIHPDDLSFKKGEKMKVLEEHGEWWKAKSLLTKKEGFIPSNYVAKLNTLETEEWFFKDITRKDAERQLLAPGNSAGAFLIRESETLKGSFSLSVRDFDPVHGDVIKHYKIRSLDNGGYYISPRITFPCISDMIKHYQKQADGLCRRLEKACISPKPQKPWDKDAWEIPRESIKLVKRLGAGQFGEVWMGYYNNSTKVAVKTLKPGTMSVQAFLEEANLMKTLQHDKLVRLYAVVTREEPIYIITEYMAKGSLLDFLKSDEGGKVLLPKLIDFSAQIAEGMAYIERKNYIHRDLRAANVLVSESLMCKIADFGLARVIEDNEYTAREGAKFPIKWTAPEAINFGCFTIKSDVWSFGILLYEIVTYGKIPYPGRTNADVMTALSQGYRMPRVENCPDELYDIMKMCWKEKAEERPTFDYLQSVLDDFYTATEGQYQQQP

[15] = target: Tyrosine-protein kinase ABL1 (Homo sapiens, UniProt P00519); test: Inhibition of ABL
Focal adhesion kinase 1 = Focal adhesion kinase 1 (Homo sapiens, UniProt Q05397); test: Inhibition of FAK
[16] = target: Protein-tyrosine kinase 6 (Homo sapiens, UniProt Q13882); test: Inhibition of BRK
[17] = target: Glycogen synthase kinase-3 beta (Homo sapiens, UniProt P49841); test: Inhibition of GSK3-beta
Glycogen synthase kinase-3 beta, sequence (P49841 whole entry): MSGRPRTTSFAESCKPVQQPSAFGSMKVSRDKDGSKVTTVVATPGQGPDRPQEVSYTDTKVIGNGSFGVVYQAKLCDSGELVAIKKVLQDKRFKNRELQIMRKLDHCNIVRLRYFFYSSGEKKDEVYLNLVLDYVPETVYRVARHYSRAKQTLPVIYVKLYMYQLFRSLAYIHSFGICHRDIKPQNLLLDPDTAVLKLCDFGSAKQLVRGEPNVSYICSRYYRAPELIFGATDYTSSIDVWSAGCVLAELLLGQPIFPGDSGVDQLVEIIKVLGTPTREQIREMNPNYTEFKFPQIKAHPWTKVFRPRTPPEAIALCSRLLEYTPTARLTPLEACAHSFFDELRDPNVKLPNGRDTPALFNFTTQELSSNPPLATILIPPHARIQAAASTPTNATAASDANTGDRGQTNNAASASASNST

[18] = target: Cyclin-dependent kinase 1 (Homo sapiens, UniProt P06493); test: Inhibition of CDK1
[19] = target: Cyclin-dependent kinase 2 (Homo sapiens, UniProt P24941); test: Inhibition of CDK2
A549 = test: Antiproliferative activity against human A549 cells assessed as cell growth inhibition; format: cell-based
NCI-H460 = test: Antiproliferative activity against human NCI-H460 cells assessed as cell growth inhibition; format: cell-based
T47D = test: Antiproliferative activity against human T47D cells assessed as cell growth inhibition; format: cell-based
[20] = Antiproliferative activity against human Huh1 cells assessed as cell growth inhibition; format: cell-based; details: HuH-1
HUVEC [21] = test: Antiangiogenic activity in HUVEC assessed as inhibition of VEGF-induced cell proliferation after 4 days; format: functional, cell-based; details: Homo sapiens, 96 h
Outline: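 HUVECs maintained in RPMI1640 with 10% FCS, 50 μg/mL heparin and ECGS, then seeded at 3000 cells/well in RPMI1640 with 5% FCS and 20 ng/mL VEGF, with compound at serially diluted concentrations. Incubated at 37 °C, 5% CO₂. Read-out is Cell Counting Kit-8, absorbance at 450 nm. Inhibition = (1−T/C)×100 against untreated control.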

HCT-116 = test: Antiproliferative activity against human HCT116 cells; format: cell-based
[22] = Solubility of the compound in fasted state simulated intestinal fluid at 10 mM after 2 hrs by HPLC-UV analysis; format: physicochemical
Outline: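 Triplicate samples made from 10 mM DMSO stocks. DMSO evaporated (1 h), residue dissolved in FaSSIF and shaken 2 h. Solutions filtered, filtrate analysed by UV or HPLC-UV against a four-point calibration curve from the stocks. Result in µg/mL.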

COc1ccc(C(=O)NC[C@H](O)CO)cc1/C=C/c1ccc(Cl)cc1
inhibition at 20 µM (HUVEC [1]): 93% | Activity [2]: Non-toxic | Cmax [3]: 9370 ng/mL | half-life [4]: 8.5 h | AUC(0-t) at 24 h [5]: 90200 ng·h/mL | TGI (Calu-6): Dose-dependent effect | ED50 (Calu-6): 2.3 mg/kg | Activity (Mus musculus): Non-toxic | IC50 (WiDr): 15 µM | IC50 (COLO 205): 18 µM | IC50 (HCT-15): 29 µM | IC50 (NCI-H441): 34 µM | IC50 [6]: 69 µM | IC50 (IGROV-1): 1.4 µM | IC50 (PC-3): 17 µM | IC50 (CWR22R): 21 µM | IC50 (CAPAN-1): 67 µM | IC50 (BXPC-3): 51 µM | IC50 (PANC-1): 49 µM | IC50 (MKN-28): 23 µM | IC50 (C32): 46 µM | IC50 [7]: 50 µM | IC50 (K562): 36 µM | IC50 [8]: 38 µM | IC50 [9]: > 50 µM | IC50 [10]: > 50 µM | IC50 (Ephrin type-A receptor 2): > 50 µM | IC50 [11]: > 50 µM | IC50 (Insulin receptor): > 50 µM | IC50 [12]: > 50 µM | IC50 [13]: > 50 µM | IC50 [14]: > 50 µM | IC50 [15]: > 50 µM | IC50 (Focal adhesion kinase 1): > 50 µM | IC50 [16]: > 50 µM | IC50 [17]: > 50 µM | IC50 [18]: > 50 µM | IC50 [19]: > 50 µM | IC50 (A549): 18 µM | IC50 (NCI-H460): 24 µM | IC50 (T47D): 7.2 µM | IC50 [20]: 30 µM | IC50 (HUVEC [21]): 0.25 µM | IC50 (HCT-116): 21 µM | solubility at 2 h, 10000 µM [22]: 263 µg/mL (≈ 727 µM)

COc1ccc(C(=O)NC[C@@H](O)CO)cc1/C=C/c1ccc(Cl)cc1
inhibition at 20 µM (HUVEC [1]): 86% | Activity [2]: Non-toxic | Cmax [3]: 8270 ng/mL | half-life [4]: 7.8 h | AUC(0-t) at 24 h [5]: 86400 ng·h/mL | TGI (Calu-6): Dose-dependent effect | ED50 (Calu-6): 3.2 mg/kg | Activity (Mus musculus): Non-toxic | IC50 (WiDr): 7 µM | IC50 (COLO 205): 18 µM | IC50 (HCT-15): 20 µM | IC50 (NCI-H441): 25 µM | IC50 [6]: 74 µM | IC50 (IGROV-1): 0.92 µM | IC50 (PC-3): 24 µM | IC50 (CWR22R): 8.6 µM | IC50 (CAPAN-1): 47 µM | IC50 (BXPC-3): 27 µM | IC50 (PANC-1): 39 µM | IC50 (MKN-28): 15 µM | IC50 (C32): 38 µM | IC50 [7]: 38 µM | IC50 (K562): 29 µM | IC50 [8]: 31 µM | IC50 [9]: > 50 µM | IC50 [10]: > 50 µM | IC50 (Ephrin type-A receptor 2): > 50 µM | IC50 [11]: > 50 µM | IC50 (Insulin receptor): > 50 µM | IC50 [12]: > 50 µM | IC50 [13]: > 50 µM | IC50 [14]: > 50 µM | IC50 [15]: > 50 µM | IC50 (Focal adhesion kinase 1): > 50 µM | IC50 [16]: > 50 µM | IC50 [17]: > 50 µM | IC50 [18]: > 50 µM | IC50 [19]: > 50 µM | IC50 (A549): 13 µM | IC50 (NCI-H460): 15 µM | IC50 (T47D): 4.5 µM | IC50 [20]: 30 µM | IC50 (HUVEC [21]): 0.48 µM | IC50 (HCT-116): 13 µM | solubility at 2 h, 10000 µM [22]: 225 µg/mL (≈ 622 µM)
